Active and inactive are the calls of the source. No cut-off for these calls is given here.
Columns and labels:
P388 [1] = assay: Antineoplastic activity against mouse P388 cells allografted in CDF1 mouse assessed as prolongation of host survival time at 5 mg/kg administered daily for 6 days starting 24 hrs after tumor implantation relative to control; format: functional
Outline: (§1)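 P388 leukemia (1×10^6 cells, intraperitoneal) in female CDF1 mice; dosing once daily for 6 consecutive days beginning 24 h post-implantation, 5-15 mice per group. Activity expressed as % T/C, the ratio of survival time of treated to untreated control animals. Daily weighing gave percent body-weight change over the treatment period as a toxicity measure.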

[2] = Stability of the compound measured under neutral conditions; format: physicochemical
[3] = biological target: Alkaline phosphatase (Escherichia coli K-12) (UniProt P00634); assay: Inhibition of Escherichia coli alkaline phosphatase assessed as p-nitrophenol formation using p-nitrophenyl phosphate as substrate up to 100 uM treated 15 mins prior to substrate addition by spectrophotometric analysis
Sequence of Alkaline phosphatase (Escherichia coli K-12) (P00634 whole entry): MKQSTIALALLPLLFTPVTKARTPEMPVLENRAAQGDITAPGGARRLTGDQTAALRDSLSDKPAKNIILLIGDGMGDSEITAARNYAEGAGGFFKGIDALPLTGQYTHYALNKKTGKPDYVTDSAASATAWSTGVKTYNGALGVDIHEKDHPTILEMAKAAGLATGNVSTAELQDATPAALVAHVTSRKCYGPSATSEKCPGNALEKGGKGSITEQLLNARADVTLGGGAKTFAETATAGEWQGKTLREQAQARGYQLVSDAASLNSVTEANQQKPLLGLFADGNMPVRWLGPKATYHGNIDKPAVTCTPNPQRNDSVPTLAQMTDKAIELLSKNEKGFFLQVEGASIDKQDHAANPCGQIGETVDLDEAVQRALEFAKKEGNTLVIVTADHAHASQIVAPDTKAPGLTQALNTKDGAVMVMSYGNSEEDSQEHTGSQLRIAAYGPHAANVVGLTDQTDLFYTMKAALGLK
Outline: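 E. coli alkaline phosphatase (0.021 unit) in 1 M Tris-HCl pH 9.0, preincubated 15 min at 37 °C with inhibitor added in 50% DMSO. Reaction started with 10^-3 M p-nitrophenyl phosphate. Initial rise in absorbance at 410 nm read at room temperature in a 1-cm cell. Controls had enzyme preincubated 15 min with 50% DMSO alone.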

P388 [4] = assay: Antineoplastic activity against mouse P388 cells allografted in CDF1 mouse assessed as host survival time at 5 mg/kg administered daily for 6 days starting 24 hrs after tumor implantation (reference value: 11.2 +/- 0.4 days); format: functional
Mus musculus [5] = assay: Toxicity in CDF1 mouse allografted with mouse P388 cells assessed as change in body weight at 10 mg/kg administered daily for 6 days starting 24 hrs after tumor implantation (reference value: -2.4%); format: organism-based; set-up: dose 10 mg/kg; conditions: in vivo
P388 [6] = assay: Antineoplastic activity against mouse P388 cells allografted in CDF1 mouse assessed as prolongation of host survival time at 20 mg/kg administered daily for 6 days starting 24 hrs after tumor implantation relative to control; format: functional; outline: as §1
P388 [7] = assay: Antineoplastic activity against mouse P388 cells allografted in CDF1 mouse assessed as host survival time at 10 mg/kg administered daily for 6 days starting 24 hrs after tumor implantation (reference value: 11.2 +/- 0.4 days); format: functional
P388 [8] = assay: Antineoplastic activity against mouse P388 cells allografted in CDF1 mouse assessed as prolongation of host survival time at 10 mg/kg administered daily for 6 days starting 24 hrs after tumor implantation relative to control; format: functional; outline: as §1
Mus musculus [9] = assay: Toxicity in CDF1 mouse allografted with mouse P388 cells assessed as change in body weight at 5 mg/kg administered daily for 6 days starting 24 hrs after tumor implantation (reference value: -2.4%); format: organism-based; set-up: dose 5 mg/kg; conditions: in vivo
[10] = Stability of the compound in ethanol with sodium ethoxide assessed as isomerization; format: physicochemical
P388 [11] = assay: Antineoplastic activity against mouse P388 cells allografted in CDF1 mouse assessed as host survival time at 20 mg/kg administered daily for 6 days starting 24 hrs after tumor implantation (reference value: 11.2 +/- 0.4 days); format: functional
P388 [12] = assay: Antineoplastic activity against mouse P388 cells allografted in CDF1 mouse assessed as prolongation of host survival time at 2.5 mg/kg administered daily for 6 days starting 24 hrs after tumor implantation relative to control; format: functional; outline: as §1
P388 [13] = assay: Antineoplastic activity against mouse P388 cells allografted in CDF1 mouse assessed as host survival time at 2.5 mg/kg administered daily for 6 days starting 24 hrs after tumor implantation (reference value: 11.2 +/- 0.4 days); format: functional
Mus musculus [14] = assay: Toxicity in CDF1 mouse allografted with mouse P388 cells assessed as change in body weight at 2.5 mg/kg administered daily for 6 days starting 24 hrs after tumor implantation (reference value: -2.4%); format: organism-based; set-up: dose 2.5 mg/kg; conditions: in vivo
Mus musculus [15] = assay: Toxicity in CDF1 mouse allografted with mouse P388 cells assessed as change in body weight at 20 mg/kg administered daily for 6 days starting 24 hrs after tumor implantation (reference value: -2.4%); format: organism-based; set-up: dose 20 mg/kg; conditions: in vivo

Row | SMILES | T/C (P388 [1]) | Stability [2] | inhibition [3] | Time (P388 [4]) | Activity (Mus musculus [5]) | T/C (P388 [6]) | Time (P388 [7]) | T/C (P388 [8]) | Activity (Mus musculus [9]) | Stability [10] | Time (P388 [11]) | T/C (P388 [12]) | Time (P388 [13]) | Activity (Mus musculus [14]) | Activity (Mus musculus [15])
1 | CNC(=S)N/N=C1/CCCc2cccnc21 | 107% | Stable | inactive | 12 days | -10.8% | 18% | 13.6 days | 121% | -7.7% | Unstable | 2 days | – | – | – | –
2 | C=CCNC(=S)N/N=C1\CCCc2cccnc21 | 118% | – | inactive | 13.2 days | -9.1% | – | 14 days | 125% | -8.4% | – | – | 100% | 11.2 days | 0.7% | –
3 | C=CCNC(=S)N/N=C1/CCCc2cccnc21 | 88% | Stable | inactive | 9.8 days | -6.1% | – | 7.8 days | 70% | 0% | Unstable | – | 91% | 10.2 days | 4.6% | –
4 | NC(=S)N/N=C1/CCCc2cccnc21 | 116% | Stable | inactive | 13 days | -21.5% | 73% | 15.8 days | 141% | 6.7% | Unstable | 9.2 days | – | – | – | -30.8%
5 | CNC(=S)N/N=C1\CCCc2cccnc21 | 143% | – | inactive | 16 days | – | – | 2 days | 18% | -12% | – | – | 119% | 13.4 days | -9.3% | –
6 | NC(=S)N/N=C1\CCCc2cccnc21 | 106% | – | inactive | 11.8 days | -10.7% | – | 14.8 days | 132% | -3.8% | – | – | 104% | 11.6 days | -5.3% | –
